ChEMBL document CHEMBL4177770, “Discovery of MK-6169, a Potent Pan-Genotype Hepatitis C Virus NS5A Inhibitor with Optimized Activity against Common Resistance-Associated Substitutions” (J Med Chem, 2018)
Numbering of substitutions follows the chain as printed.

Experiments:
[1] = system: T1, Nonstructural protein 5A (Hepatitis C virus), Q5L478 [L28M,Y93H]; experiment: Inhibition of NS5A L28M/Y93H double mutant in HCV genotype 1b infected in HuH7 replicon cells assessed as decrease in viral replication after 3 days by RT-PCR method; format: cell-based; details: Hepatitis C virus subtype 1b
T1 sequence (whole entry): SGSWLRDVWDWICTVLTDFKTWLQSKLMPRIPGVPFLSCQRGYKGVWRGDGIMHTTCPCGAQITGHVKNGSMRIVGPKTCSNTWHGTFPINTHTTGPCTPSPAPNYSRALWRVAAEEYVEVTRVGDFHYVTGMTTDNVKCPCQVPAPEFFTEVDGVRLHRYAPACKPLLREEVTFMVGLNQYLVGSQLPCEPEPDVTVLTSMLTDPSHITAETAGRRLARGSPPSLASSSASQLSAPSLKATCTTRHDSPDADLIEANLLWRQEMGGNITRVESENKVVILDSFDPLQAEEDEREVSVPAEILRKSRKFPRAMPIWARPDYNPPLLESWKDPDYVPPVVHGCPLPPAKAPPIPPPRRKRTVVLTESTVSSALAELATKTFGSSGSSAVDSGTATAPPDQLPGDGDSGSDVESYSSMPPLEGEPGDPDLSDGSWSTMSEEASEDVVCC

[2] = molecular target: T2, Nonstructural protein 5A (Hepatitis C virus) (UniProt Q5L478); experiment: Inhibition of NS5A L31V mutant in HCV genotype 1b infected in HuH7 replicon cells assessed as decrease in viral replication after 3 days by RT-PCR method; format: cell-based; details: Hepatitis C virus subtype 1b
T2 sequence (whole entry): T1 sequence (whole entry) with M28L, H93Y

[3] = Resistance ratio of EC90 for NS5A A92K mutant in HCV genotype 1b infected in HuH7 replicon cells to EC90 for NS5A in HCV genotype 1a infected in HuH7 replicon cells; format: cell-based
[4] = MRT in Wistar Han rat at 300 mg/kg, po by LC/MS method; format: ADME, organism-based; details: in vivo
Procedure, shortened: (§1)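 Single rising oral dose study in fed male Wistar Han rats, dosed PO in 10% TWEEN at the indicated doses. Plasma was obtained by centrifuging the blood, and compound levels were determined by LC/MS.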

[5] = Cmax in Wistar Han rat at 10 mg/kg, po by LC/MS method; format: ADME, organism-based; set-up: dose 10 mg/kg, route oral; details: in vivo
Procedure, shortened: (§2)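 Male Wistar Han rats, two per dosing group, dosed orally at 10 mg/kg in 10% TWEEN. Plasma was separated from collected blood by centrifugation and analysed by LC/MS.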

[6] = molecular target: T2, Nonstructural protein 5A (Hepatitis C virus); experiment: Inhibition of NS5A F28Y mutant in HCV genotype 2a infected in HuH7 replicon cells assessed as decrease in viral replication after 3 days by RT-PCR method; format: cell-based; details: Hepatitis C virus subtype 2a
[7] = system: Nonstructural protein 5A (Hepatitis C virus), Q5L478 [UNDEFINED MUTATION]; experiment: Inhibition of NS5A L31M/Y93C double mutant in HCV genotype 1a infected in HuH7 replicon cells assessed as decrease in viral replication after 3 days by RT-PCR method; format: cell-based; details: Hepatitis C virus subtype 1a
[8] = molecular target: T2, Nonstructural protein 5A (Hepatitis C virus); experiment: Inhibition of NS5A D168Y mutant in HCV genotype 1b infected in HuH7 replicon cells assessed as decrease in viral replication after 3 days by RT-PCR method; format: cell-based; details: Hepatitis C virus subtype 1b
Huh-7 = experiment: Cytotoxicity against human HuH7 cells assessed as effect on GAPDH mRNA levels up to 25 uM; format: cell-based
Procedure, shortened: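 Huh-7 cells were exposed to compound up to a top concentration of 25 µM. Cytotoxicity was monitored as the change in GAPDH mRNA levels.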

[9] = molecular target: T2, Nonstructural protein 5A (Hepatitis C virus); experiment: Inhibition of NS5A L30H mutant in HCV genotype 4a infected in HuH7 replicon cells assessed as decrease in viral replication after 3 days by RT-PCR method; format: cell-based; details: Hepatitis C virus subtype 4a
[10] = system: Hepatitis C virus subtype 1a; experiment: Resistance ratio of EC90 for NS5A L31M/Y93C double mutant in HCV genotype 1a infected in HuH7 replicon cells to EC90 for NS5A in HCV genotype 1a infected in HuH7 replicon cells; format: cell-based
[11] = Resistance ratio of EC90 for NS3 A156T mutant in HCV genotype 1b infected in HuH7 replicon cells to EC90 for NS5A in HCV genotype 1a infected in HuH7 replicon cells; format: cell-based
[12] = Tmax in Wistar Han rat at 300 mg/kg, po by LC/MS method; format: ADME, organism-based; details: in vivo; procedure, shortened: as §1
[13] = Drug level in Wistar Han rat at 300 mg/kg, po measured at 24 hrs by LC/MS method; format: ADME, organism-based; details: in vivo, read-out: Drug uptake; procedure, shortened: as §1
[14] = Oral bioavailability in Wistar Han rat at 10 mg/kg by LC/MS method; format: ADME, organism-based; details: in vivo; procedure, shortened: as §2
[15] = Resistance ratio of EC90 for NS5A A30T mutant in HCV genotype 3a infected in HuH7 replicon cells to EC90 for NS5A in HCV genotype 1a infected in HuH7 replicon cells; format: cell-based
[16] = MRT in Wistar Han rat at 100 mg/kg, po by LC/MS method; format: ADME, organism-based; details: in vivo; procedure, shortened: as §1
[17] = Resistance ratio of EC90 for NS5A in HCV genotype 3a infected in HuH7 replicon cells to EC90 for NS5A in HCV genotype 1a infected in HuH7 replicon cells; format: cell-based
[18] = Resistance ratio of EC90 for NS5A L31V mutant in HCV genotype 3a infected in HuH7 replicon cells to EC90 for NS5A in HCV genotype 1a infected in HuH7 replicon cells; format: cell-based

In the case of COC(=O)N[C@H](C(=O)N1CCC[C@H]1c1ncc(-c2cc(F)c3c(c2)O[C@@H](c2ccc(C4CC4)s2)n2c-3cc3cc(-c4cnc([C@@H]5CCCN5C(=O)[C@@H](NC(=O)OC)[C@@H]5CCOC(C)(C)C5)[nH]4)ccc32)[nH]1)C(C)C, the EC90 [1] is reported as 0.065 nM, the EC90 [2] is reported as 0.0058 nM and the Ratio [3] is reported as 6. It also gave an MRT [4] of 10.7 h, a Cmax [5] of 150 to 183 nM and an EC90 [6] of 0.069 nM. For the same compound, the EC90 [7] was 0.18 nM, the EC90 [8] was 0.0018 nM and the Activity (Huh-7) was “Non-Toxic”. For the same compound, the EC90 [9] was 0.072 nM, the Ratio [10] was 43 and the Ratio [11] was 1. For the same compound, the Tmax [12] was 5 h, the concentration at 24 h [13] was 164 nM and the bioavailability [14] was 6.6%. It also gave a Ratio [15] of 1, an MRT [16] of 12.4 h and a Ratio [17] of 2. The Ratio [18] was 762.
